Results from publication PMC3288683 (Bioconjugate Chemistry, 2012).

Tests used:
[1] = system: SH-SY5Y cells; assay: specificity of uptake by flow cytometry; assay type: cell-based, human; details: 0.1 μM, 6 h at 37°C, three replicate experiments
[2] = system: CHO-K1 cells; assay: specificity of uptake by flow cytometry, negative control cells; assay type: cell-based, Chinese hamster; details: all concentrations (0.1, 0.2, 0.35, 0.5 μM), 6 h at 37°C
[3] = system: SH-SY5Y cells; assay: time course of agent uptake by confocal microscopy; assay type: cell-based, human; details: 0.1 μM, 37°C
[4] = system: CHO-K1 cells; assay: comparative uptake study by confocal microscopy, negative control cells; assay type: cell-based, Chinese hamster
[5] = system: SH-SY5Y cells; assay: live cell co-localization with RFP-labeled Rab5 in early endosomes; assay type: cell-based, human; details: 0.1 μM, 1 h at 37°C, intensities along the x-axis, Amira 5 software
[6] = system: SH-SY5Y cells; assay: Vybrant MTT Cell Proliferation Assay; assay type: cell-based, human; details: SH-SY5Y cells, 0.1, 0.5 and 1 μM, 12 h at 37°C, absorbance at 540 nm
In short: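 SH-SY5Y cells, maintained in 1:1 DMEM:F12 with 10% FBS at 37°C under 5% CO2, seeded at 2 × 10^4 cells/well and grown overnight in phenol red-free DMEM:F12. Exposed to test compound (0.1, 0.5, 1 μM) for 12 h at 37°C, then to MTT 1 mg/mL for 4 h. Formazan dissolved in Me2SO; absorbance read at 540 nm against untreated control cells.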

[7] = system: SH-SY5Y cells; assay: comparative uptake study by confocal microscopy; assay type: cell-based, human; details: 0.1 μM, 4 h at 37°C, 3 fields per slide

| Molecule | uptake of WT4879 relative to WT4786 (ratio of specific over non-specific uptake) [1] | specificity ratio (WT4879 vs WT4786 uptake) [2] | time course of uptake intensity ([3]; 0-12 h, ImageJ, three regions of interest) | uptake at 0.25 and 0.5 h ([3]; data not shown) | uptake after 1 h ([3]; uniformly distributed in the cytoplasm) | uptake in CHO-K1 cells relative to SH-SY5Y cells ([4]; 0.1 μM, 4 h at 37°C, confocal microscopy, 3 fields per slide) | non-specific uptake in control cell-line CHO-K1 ([4]; conclusion, in words) | overlap of AlexaFluor 488 intensity with RFP-labeled Rab5 intensity [5] | cellular toxicity (MTT cell viability) [6] | uptake in SH-SY5Y cells relative to the specific WT4879 [7] |
| --- | --- | --- | --- | --- | --- | --- | --- | --- | --- | --- |
| Cc1cn(CC(=O)N(CCNC(=O)CN(CCNC(=O)CN(CCNC(=O)CN(CCNC(=O)CN(CCNC(=O)CN(CCNC(=O)CN(CCNC(=O)CN(CCNC(=O)CN(CCNC(=O)COCCOCCNC(=O)[C@H](CO)NC(=O)[C@H](Cc2ccccc2)N(C)C(=O)CNC(=O)[C@@H](C)NC(=O)[C@@H](N)Cc2ccc(O)cc2)C(=O)Cn2ccc(N)nc2=O)C(=O)Cn2cnc3c(N)ncnc32)C(=O)Cn2cc(C)c(=O)[nH]c2=O)C(=O)Cn2cnc3c(=O)[nH]c(N)nc32)C(=O)Cn2cnc3c(=O)[nH]c(N)nc32)C(=O)Cn2cc(C)c(=O)[nH]c2=O)C(=O)Cn2cnc3c(=O)[nH]c(N)nc32)C(=O)Cn2ccc(N)nc2=O)CC(=O)NCCN(CC(=O)NCCN(CC(=O)NCCN(CC(=O)NCCOCCOCC(=O)N[C@@H](CSC2CC(=O)N(CCCCCNC(=O)c3ccc(-c4c5ccc(=N)c(S(=O)(=O)O)c-5oc5c(S(=O)(=O)O)c(N)ccc45)c(C(=O)O)c3)C2=O)C(=O)O)C(=O)Cn2ccc(N)nc2=O)C(=O)Cn2cnc3c(N)ncnc32)C(=O)Cn2ccc(N)nc2=O)c(=O)[nH]c1=O (stereo partly drawn) [WT4879, Tyr-D-Ala-Gly-N-MePhe-Ser-AEEA-CAT GGT GCT CAC-AEEA-Cys-AlexaFluor488] | ~ 5 fold | 1 ± 0.3 | increased with time up to 4 h, leveling off thereafter | No significant uptake | taken up strongly | ~ 21% | minimal non-specific uptake | > 95% | No cellular toxicity was observed | – |
| Ala-D-Ala-Gly-N-MePhe-Ser-AEEA-CAT GGT GCT CAC-AEEA-Cys-AlexaFluor488 [WT4786] | – | – | – | – | – | – | – | – | – | ~ 20% |
